Results taken from ChEMBL document CHEMBL4265908, “Structure-activity and structure-property relationships of novel Nrf2 activators with a 1,2,4-oxadiazole core and their therapeutic effects on acetaminophen (APAP)-induced acute liver injury” (Eur J Med Chem, 2018).

Experiments:
Format in all cases: cell-based
[1] = target: T1, Nuclear factor erythroid 2-related factor 2 (Homo sapiens) (UniProt Q16236); assay: Activation of Nrf2 in human HepG2-ARE-C8 cells assessed as induction of ARE-mediated luciferase activity at 0.01 uM after 24 hrs by luciferase reporter gene assay relative to control
T1 sequence (whole entry): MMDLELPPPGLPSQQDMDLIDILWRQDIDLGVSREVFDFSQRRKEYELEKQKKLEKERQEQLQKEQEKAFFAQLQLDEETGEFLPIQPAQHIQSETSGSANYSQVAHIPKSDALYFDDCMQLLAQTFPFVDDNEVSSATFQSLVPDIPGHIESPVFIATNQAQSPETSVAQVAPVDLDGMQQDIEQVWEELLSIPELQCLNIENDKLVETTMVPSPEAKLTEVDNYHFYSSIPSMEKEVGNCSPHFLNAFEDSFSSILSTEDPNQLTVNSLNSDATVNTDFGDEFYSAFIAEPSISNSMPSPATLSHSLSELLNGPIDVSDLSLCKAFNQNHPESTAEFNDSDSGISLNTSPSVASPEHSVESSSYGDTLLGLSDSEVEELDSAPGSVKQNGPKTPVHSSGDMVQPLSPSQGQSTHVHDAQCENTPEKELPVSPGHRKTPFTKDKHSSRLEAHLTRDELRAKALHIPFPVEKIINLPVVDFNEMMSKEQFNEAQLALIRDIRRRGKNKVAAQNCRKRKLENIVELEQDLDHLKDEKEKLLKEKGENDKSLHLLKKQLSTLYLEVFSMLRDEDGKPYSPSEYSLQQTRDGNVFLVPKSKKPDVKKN
In short: (§1)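 HepG2-ARE-C8 cells stably carrying ARE-luciferase, grown in DMEM with 10% FBS at 37 °C and 5% CO2. Seeded at 5 × 10^4 cells/well, left overnight, then given compound diluted from a 10 mM DMSO stock for 24 h. Cells lysed and luciferase read as RLU. Inductivity = (RLUtest − RLUblank)/(RLUcontrol − RLUblank), with DMSO as control. Mean ± SEM of three experiments.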

HepG2 = assay: Cytotoxicity against human HepG2 cells at 80 uM after 24 hrs by MTT assay; conditions: hepg2, 24 h
[2] = target: T1, Nuclear factor erythroid 2-related factor 2 (Homo sapiens); assay: Activation of Nrf2 in human HepG2-ARE-C8 cells assessed as induction of ARE-mediated luciferase activity at 0.1 uM after 24 hrs by luciferase reporter gene assay relative to control; in short: as §1
[3] = target: T1, Nuclear factor erythroid 2-related factor 2 (Homo sapiens); assay: Activation of Nrf2 in human HepG2-ARE-C8 cells assessed as induction of ARE-mediated luciferase activity at 1 uM after 24 hrs by luciferase reporter gene assay relative to control; in short: as §1
[4] = target: T1, Nuclear factor erythroid 2-related factor 2 (Homo sapiens); assay: Activation of Nrf2 in human HepG2-ARE-C8 cells assessed as induction of ARE-mediated luciferase activity at 20 uM after 24 hrs by luciferase reporter gene assay relative to control; in short: as §1
[5] = target: T1, Nuclear factor erythroid 2-related factor 2 (Homo sapiens); assay: Activation of Nrf2 in human HepG2-ARE-C8 cells assessed as induction of ARE-mediated luciferase activity at 40 uM after 24 hrs by luciferase reporter gene assay relative to control; in short: as §1
[6] = target: T1, Nuclear factor erythroid 2-related factor 2 (Homo sapiens); assay: Activation of Nrf2 in human HepG2-ARE-C8 cells assessed as induction of ARE-mediated luciferase activity at 80 uM after 24 hrs by luciferase reporter gene assay relative to control; in short: as §1

| Activity [1] | Activity [2] | Activity [3] | Activity [4] | Activity [5] | Activity [6] | Compound | Activity (HepG2) |
| --- | --- | --- | --- | --- | --- | --- | --- |
| 1.62 | 2.17 | 2.48 | 4.58 | 7.34 | 8.36 | Fc1ccc(-c2nc(-c3ccc4nc[nH]c4c3)no2)c(F)c1 | Non-Toxic |
| 1.74 | 3.23 | 4.78 | 12.8 | 13.2 | 19.1 | Clc1cccc(-c2nc(-c3ccc4nc[nH]c4c3)no2)c1 | Non-Toxic |
| 1.16 | 1.27 | 1.52 | 1.96 | 1.96 | 3.57 | Fc1ccc(-c2nc(-c3ccc4ccccc4c3)no2)cc1F | Non-Toxic |
| 1.87 | 1.91 | 2.15 | 3.45 | 3.55 | 4.45 | COc1cc(OC)cc(-c2noc(-c3ccc(F)c(F)c3)n2)c1 | Non-Toxic |
| 2.01 | 4.51 | 12 | 12.7 | 15 | 19.1 | Fc1ccccc1-c1nc(-c2ccc3nc[nH]c3c2)no1 | Non-Toxic |
| 0.58 | 1.16 | 1.76 | 1.98 | 2.63 | 3.63 | Fc1ccc(-c2nc(-c3ccccc3Br)no2)cc1F | Non-Toxic |
| 0.83 | 1.88 | 2.01 | 2.36 | 3.77 | 4.02 | Fc1ccc(-c2nc(-c3cccc4[nH]ccc34)no2)cc1F | Non-Toxic |
| 3.85 | 3.96 | 4.25 | 4.85 | 5.91 | 6.95 | Fc1ccc(-c2nc(-c3ccccc3F)no2)cc1F | Non-Toxic |
| 0.96 | 1.97 | 2.17 | 2.95 | 5.79 | 6.35 | Fc1ccc(-c2noc(-c3ccc(F)c(F)c3)n2)nc1 | Non-Toxic |
| 0.92 | 1.06 | 1.07 | 2.05 | 2.95 | 5.82 | Fc1ccc(-c2nc(-c3ncccn3)no2)cc1F | Non-Toxic |
| – | – | – | – | – | – | Fc1ccc(-c2nc(-c3ccc4[nH]cnc4c3)no2)cc1Cl | Non-Toxic |
| 1.04 | 3.88 | 3.22 | 7.53 | 9.59 | 12.5 | Fc1ccc(-c2nc(-c3ccc4nc[nH]c4c3)no2)cc1Cl | – |
| 1.77 | 2.22 | 3.7 | 4.55 | 10.7 | 16.5 | Fc1cccc(-c2nc(-c3ccc4nc[nH]c4c3)no2)c1F | Non-Toxic |
| 2.85 | 3.06 | 3.85 | 7.65 | 8.29 | 9.95 | Fc1ccc(-c2nc(-c3ccc(Cl)cc3)no2)cc1F | Non-Toxic |
| 0.22 | 0.25 | 0.87 | 13.4 | 3.44 | 2.75 | Brc1ccc(-c2nc(-c3ccc4nc[nH]c4c3)no2)cc1 | Non-Toxic |
| 1.45 | 1.71 | 2.02 | 3.15 | 3.15 | 4.15 | Fc1ccc(-c2nc(-c3cccnc3)no2)cc1F | Non-Toxic |
| 1.76 | 2.12 | 2.05 | 3.75 | 5.68 | 6.93 | Fc1ccc(-c2noc(-c3ccc(F)c(F)c3)n2)cc1 | Non-Toxic |
| 1.08 | 1.62 | 1.07 | 1.29 | 1.72 | 2.88 | Fc1ccc(-c2nc(-c3ccncc3)no2)cc1F | Non-Toxic |
| 1.01 | 2.65 | 4.18 | 12.1 | 21.6 | 25.1 | Fc1ccc(-c2nc(-c3ccc4nc[nH]c4c3)no2)c(Br)c1 | Non-Toxic |
| 1.42 | 1.36 | 1.73 | 1.73 | 2.68 | 2.56 | Fc1ccc(-c2noc(-c3ccc(F)c(F)c3)n2)cc1F | Non-Toxic |
| 1.21 | 2.69 | 4.49 | 8.83 | 12.4 | 14.1 | Fc1cccc(-c2nc(-c3ccc4nc[nH]c4c3)no2)c1 | Non-Toxic |
| 0.92 | 1.81 | 2.05 | 2.76 | 3.45 | 5.46 | Fc1cccc(-c2noc(-c3ccc(F)c(F)c3)n2)c1 | Non-Toxic |
| 1.94 | 1.18 | 1.26 | 3.35 | 5.14 | 7.61 | Fc1cc(F)c(-c2nc(-c3ccc4nc[nH]c4c3)no2)cc1Cl | Non-Toxic |
| 1.55 | 1.86 | 2.15 | 3.95 | 4.36 | 7.92 | Fc1cc(F)c(-c2nc(-c3ccc4nc[nH]c4c3)no2)cc1F | Non-Toxic |
| 1.25 | 2.03 | 2.04 | 2.61 | 3.78 | 5.01 | CC(=O)c1ccc(-c2noc(-c3ccc(F)c(F)c3)n2)cc1 | Non-Toxic |
| 2.31 | 4.15 | 5.24 | 16.9 | 20.2 | 21.9 | Fc1ccc(F)c(-c2nc(-c3ccc4nc[nH]c4c3)no2)c1 | Non-Toxic |
| 0.33 | 0.72 | 1.64 | 15.5 | 18.5 | 14.1 | Clc1ccc(-c2nc(-c3ccc4nc[nH]c4c3)no2)cc1 | Non-Toxic |
| 0.68 | 2.98 | 4.22 | 11.8 | 14.7 | 18.3 | Fc1ccc(-c2nc(-c3ccc4nc[nH]c4c3)no2)c(Cl)c1 | Non-Toxic |
| 1.68 | 1.36 | 1.89 | 3.46 | 3.92 | 4.84 | Fc1ccc(-c2nc(-c3ccc4nc[nH]c4c3)no2)cc1Br | Non-Toxic |
| 0.65 | 0.83 | 1.05 | 1.31 | 1.32 | 2.55 | Fc1ccc(-c2nc(-c3ccccn3)no2)cc1F | Non-Toxic |
